According to ChEMBL document CHEMBL4334441, “Exploitation of Antibiotic Resistance as a Novel Drug Target: Development of a β-Lactamase-Activated Antibacterial Prodrug” (J Med Chem, 2019):
In brackets after ≈: the same amount, converted by molar mass.

Experiments:
[1] = Prodrug activation in Escherichia coli CFT073 expressing beta lactamase CTX-M-1 assessed as bacterial CTX-M-1-mediated ciprofloxacin release by measuring growth inhibition incubated for 18 hrs in presence of human serum by broth microdilution method; conditions: bacteria
How it was run: (§1)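 MIC assay in E. coli CFT073 carrying pSU18 (empty pEMP or encoding CTX-M-1), run in the presence of human serum. The read-out is the minimal concentration inhibiting bacterial growth.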

[2] = Prodrug activation in Escherichia coli CFT073 expressing NDM1 assessed as bacterial NDM1-mediated ciprofloxacin release by measuring growth inhibition incubated for 18 hr by broth microdilution method; conditions: bacteria
How it was run: (§2)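 MIC determination in E. coli CFT073, either wild type or carrying pSU18 (empty pEMP, or encoding CTX-M, NDM-1 or KPC). Dose–response growth curves were run, and each point is the mean ± SEM of n = 3. The MIC is the minimal concentration that inhibits bacterial growth.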

Escherichia coli [3] = test: Growth inhibition of Escherichia coli CFT073 incubated for 18 hrs by broth microdilution method; assay type: organism-based; conditions: in vivo; how it was run: as §2
[4] = Prodrug activation in ciprofloxacin-resistant Escherichia coli isolate EC12 expressing bacterial beta lactamase CTX-M-15 assessed as bacterial CTX-M-15-mediated ciprofloxacin release by measuring growth inhibition incubated for 18 hrs by broth microdilution method
[5] = Prodrug activation in Escherichia coli CFT073 expressing KPC3 assessed as bacterial KPC3-mediated ciprofloxacin release by measuring growth inhibition incubated for 18 hr by broth microdilution method; conditions: bacteria; how it was run: as §2
[6] = Prodrug activation in ciprofloxacin-resistant Escherichia coli isolate EC19 expressing bacterial beta lactamase CTX-M-15 assessed as bacterial CTX-M-15-mediated ciprofloxacin release by measuring growth inhibition incubated for 18 hrs by broth microdilution method
[7] = Ratio of prodrug activation in Escherichia coli CFT073 expressing beta lactamase CTX-M-1 assessed as bacterial CTX-M-1-mediated ciprofloxacin release by measuring bactericidal activity to bactericidal activity against Escherichia coli CFT073 expressing pSU18
[8] = Prodrug activation in ciprofloxacin sensitive Escherichia coli isolate EC16 expressing bacterial beta lactamase CTX-M-15 assessed as bacterial CTX-M-15-mediated ciprofloxacin release by measuring growth inhibition incubated for 18 hrs by broth microdilution method
Enterococcus faecalis [9] = test: Effect on growth of Enterococcus faecalis ATCC 29212 incubated for 18 hrs by broth microdilution method; assay type: organism-based; conditions: in vivo
[10] = Prodrug activation in ciprofloxacin sensitive Escherichia coli isolate EC11 expressing bacterial beta lactamase CTX-M-15 assessed as bacterial CTX-M-15-mediated ciprofloxacin release by measuring growth inhibition incubated for 18 hrs by broth microdilution method
[11] = Prodrug activation in Escherichia coli CFT073 expressing beta lactamase CTX-M-1 assessed as bacterial CTX-M-1-mediated ciprofloxacin release by measuring growth inhibition incubated for 18 hrs by broth microdilution method; conditions: bacteria; how it was run: as §2
Enterococcus faecalis [12] = test: Effect on growth of Enterococcus faecalis GW01 incubated for 18 hrs by broth microdilution method; assay type: organism-based; conditions: in vivo
[13] = Prodrug activation in ciprofloxacin sensitive Escherichia coli isolate EC17 expressing bacterial beta lactamase CTX-M-15 assessed as bacterial CTX-M-15-mediated ciprofloxacin release by measuring growth inhibition incubated for 18 hrs by broth microdilution method
[14] = Prodrug activation in ciprofloxacin-resistant Escherichia coli isolate EC13 expressing bacterial beta lactamase CTX-M-15 assessed as bacterial CTX-M-15-mediated ciprofloxacin release by measuring growth inhibition incubated for 18 hrs by broth microdilution method
Bacteria = test: Prodrug activation assessed as bacterial N-terminal His6-tagged CTX-M-15-mediated ciprofloxacin release by measuring inhibition of DNA gyrase activity 1 uM by SYBR Safe DNA gel staining-based agarose gel electrophoresis relative to control
How it was run: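 Cell-free assay using recombinant DNA gyrase with relaxed pBR322 plasmid DNA as substrate. Compounds were incubated with the gyrase and DNA in the absence or presence of purified recombinant β-lactamase CTX-M-15.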

Escherichia coli [15] = test: Growth inhibition of Escherichia coli CFT073 expressing pSU18 incubated for 18 hrs in presence of human serum; assay type: organism-based; how it was run: as §1
Escherichia coli [16] = test: Bactericidal activity against Escherichia coli CFT073 expressing pSU18 assessed as reduction in colony forming units at 78 nM measured after 6 hrs; assay type: ADME, organism-based; conditions: in vivo, 0.078 µM
How it was run: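 Time-kill assay on uropathogenic E. coli CFT073 carrying pSU18, either empty (pEMP, β-lactamase coding sequence absent) or encoding CTX-M-1. Cells were left untreated or exposed to drug, and viability was followed over time by CFU counts, with a 6 h incubation read-out.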

Escherichia coli [17] = test: Growth inhibition of ciprofloxacin-susceptible Escherichia coli CFT073 harboring pSU18 incubated for 18 hrs by broth microdilution method; assay type: organism-based; conditions: in vivo; how it was run: as §2

CC(=O)N[C@@H]1C(=O)N2C(C(=O)O)=C(COC(=O)c3cn(C4CC4)c4cc(N5CCNCC5)c(F)cc4c3=O)CS[C@H]12
growth inhibition (GI) [1]: Active | MIC [2]: 0.04 µg/mL (≈ 0.0683 µM) | MIC (Escherichia coli [3]): 0.18 µg/mL (≈ 0.307 µM) | growth inhibition (GI) [4]: Not Active | MIC [5]: 0.04 µg/mL (≈ 0.0683 µM) | growth inhibition (GI) [6]: Not Active | Ratio [7]: > 100 | growth inhibition (GI) [8]: Active | Activity (Enterococcus faecalis [9]): Non-Toxic | growth inhibition (GI) [10]: Active | MIC [11]: 0.04 µg/mL (≈ 0.0683 µM) | Activity (Enterococcus faecalis [12]): Non-Toxic | growth inhibition (GI) [13]: Active | growth inhibition (GI) [14]: Not Active | inhibition (Bacteria): > 50% | Activity (Escherichia coli [15]): Non-Toxic | Activity (Escherichia coli [16]): Non-Toxic | MIC (Escherichia coli [17]): 0.18 µg/mL (≈ 0.307 µM)
